We go through seven molecules from ChEMBL document CHEMBL1938284, “Synthesis and biological activity of novel organoselenium derivatives targeting multiple kinases and capable of inhibiting cancer progression to metastases” (Eur J Med Chem, 2012).

pIC50: −log10 of the molar value. Where only a bound is given, the exact number is not on record here.

The nature of the experiment: Antiproliferative activity against human MDA231 cells after 72 hrs by MTT assay. It counts as functional, cell-based. The settings on record: MDA-MB-231, 72 h. In short, it runs like this: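 MTT read-out on MDA-231 cells. 1×10^3 exponentially growing cells seeded and incubated 24, 48 and 72 h. Medium replaced with 1 mg/mL MTT for 3–4 h at 37 °C.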
In general terms: Tetrazolium assays rely on reduction of a dye to a coloured formazan, in cell work by metabolically active cells.
With `CC(=O)OC[C@H]1O[C@@H](OCCn2[se]c3ccccc3c2=O)[C@H](OC(C)=O)[C@@H](OC(C)=O)[C@@H]1OC(C)=O`, the pIC50 was 4.46.

For `CC(=O)OC[C@H]1O[C@@H](n2[se]c3ccccc3c2=O)[C@H](OC(C)=O)[C@@H](OC(C)=O)[C@H]1OC(C)=O`, the pIC50 is 4.68.

Consider `CC(=O)OC[C@H]1O[C@@H](n2[se]c3ccccc3c2=O)[C@H](OC(C)=O)[C@@H](OC(C)=O)[C@@H]1O[C@@H]1O[C@H](COC(C)=O)[C@@H](OC(C)=O)[C@H](OC(C)=O)[C@H]1OC(C)=O`, for which the pIC50 was 4.70.

As for `O=c1c2ccccc2[se]n1[C@@H]1O[C@H](CO)[C@@H](O[C@@H]2O[C@H](CO)[C@H](O)[C@H](O)[C@H]2O)[C@H](O)[C@H]1O`, the pIC50 is under 4.00.

In turn, `O=c1c2ccccc2[se]n1[C@@H]1O[C@H](CO)[C@@H](O[C@@H]2O[C@H](CO)[C@@H](O)[C@H](O)[C@H]2O)[C@H](O)[C@H]1O` gave a pIC50 of under 4.00.

For the molecule `O=c1c2ccccc2[se]n1[C@@H]1O[C@H](CO)[C@H](O)[C@H](O)[C@H]1O`, the pIC50 is under 4.00.

In turn, `O=c1c2ccccc2[se]n1CCO[C@@H]1O[C@H](CO)[C@@H](O)[C@H](O)[C@H]1O` showed a pIC50 of under 4.00.

Broadly, the pIC50 is −log10 of the IC50, conventionally taken in molar units. Lower therefore signals a high IC50.
